From ChEMBL document CHEMBL4665810, “Aryloxy Diester Phosphonamidate Prodrugs of Phosphoantigens (ProPAgens) as Potent Activators of Vγ9/Vδ2 T-Cell Immune Responses” (J Med Chem, 2020)
Blank lines part the entries; values can stand above or below the molecule they belong to. Active and inactive are the calls of the source. The calls are words filed in the database; no cut-off is given here.

Columns and labels:
[1] = biological target: T1, Butyrophilin subfamily 3 member A1 (Homo sapiens, UniProt O00481); experiment: Binding affinity to BTN3A1 in human PBMC-derived Vgamma9/Vdelta2 T cells assessed as increase in CD69/CD25 level incubated for overnight by flow cytometric analysis; format: tissue-based, Vgamma9Vdelta2 T cell
Summary of the method: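 Healthy-donor PBMCs, 5 × 10^5 cells per well, stimulated with compounds over 10 pM to 100 μM, or 1 aM to 100 μM in a separate run. Incubated overnight at 37 °C/5% CO2. Vγ9+Vδ2+ cells gated within live CD3+ cells by flow cytometry and scored as % CD69+CD25+.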
Target sequence in this assay (O00481 whole entry): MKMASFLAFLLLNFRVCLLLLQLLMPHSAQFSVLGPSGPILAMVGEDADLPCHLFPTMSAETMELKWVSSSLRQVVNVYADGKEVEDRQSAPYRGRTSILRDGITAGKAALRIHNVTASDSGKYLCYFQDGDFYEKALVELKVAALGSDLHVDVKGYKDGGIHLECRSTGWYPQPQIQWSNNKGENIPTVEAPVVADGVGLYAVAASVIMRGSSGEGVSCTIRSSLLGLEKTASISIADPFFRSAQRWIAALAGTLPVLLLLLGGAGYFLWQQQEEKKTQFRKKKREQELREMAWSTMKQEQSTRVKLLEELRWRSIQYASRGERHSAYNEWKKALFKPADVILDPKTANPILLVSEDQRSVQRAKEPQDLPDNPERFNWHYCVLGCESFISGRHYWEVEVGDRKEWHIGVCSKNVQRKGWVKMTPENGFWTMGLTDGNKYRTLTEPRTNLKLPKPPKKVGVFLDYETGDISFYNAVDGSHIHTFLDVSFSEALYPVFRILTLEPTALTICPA

[2] = biological target: T1, Butyrophilin subfamily 3 member A1; experiment: (§1) Binding affinity to BTN3A1 in human PBMC-derived Vgamma9/Vdelta2 T cells assessed as induction of Vgamma9/Vdelta2 T cell mediated T-24 cell lysis co-expressing GFP at 10 pM preincubated 4 hrs followed by compound washout and subsequent Vgamma9Vdelta2 T cell addition at 8:1 effector/target ratio and measured after 18 hrs by fluorescence based assay; format: tissue-based
Summary of the method: (§2)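 T24 bladder carcinoma cells made GFP+ by retroviral transduction. Targets pulsed 4 h with 10 pM compound, washed three times in RPMI, then cocultured 18 h at 37 °C with Vγ9Vδ2 T-cells expanded 14 days from donor PBMCs (5 μM zoledronate, 100 U/mL IL2 every 2–3 days). % killing = eFluor780+ GFP+ of all GFP+ T24 cells, by flow cytometry. Basal untreated-target killing subtracted; mean ± SE, n = 3.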
Target sequence in this assay (O00481 30-513 limits assumed): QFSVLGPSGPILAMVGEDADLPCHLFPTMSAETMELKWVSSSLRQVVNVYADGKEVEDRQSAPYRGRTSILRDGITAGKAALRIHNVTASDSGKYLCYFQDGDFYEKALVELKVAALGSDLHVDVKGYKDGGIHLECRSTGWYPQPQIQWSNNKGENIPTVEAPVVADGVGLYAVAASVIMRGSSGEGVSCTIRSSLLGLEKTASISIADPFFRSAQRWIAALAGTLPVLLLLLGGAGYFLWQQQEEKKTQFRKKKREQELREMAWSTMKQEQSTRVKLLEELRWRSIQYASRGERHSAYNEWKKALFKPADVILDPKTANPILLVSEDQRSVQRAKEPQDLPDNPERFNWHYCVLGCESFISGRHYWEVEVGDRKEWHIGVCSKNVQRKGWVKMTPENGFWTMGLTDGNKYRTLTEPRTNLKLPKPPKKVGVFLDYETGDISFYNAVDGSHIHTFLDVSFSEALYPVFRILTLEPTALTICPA

[3] = biological target: T1, Butyrophilin subfamily 3 member A1; experiment: as §1, with “1:1” for “8:1”; format: tissue-based; summary of the method: as §2
Target sequence in this assay (O00481 30-513 limits assumed): as above

[4] = tested on: T-24; experiment: Cytotoxicity against human T-24 cells co-expressing GFP assessed as reduction in cell viability at 10 pM after 4 hrs by eFluor 780 fixable viability dye based fluorescence assay; conditions: t-24, 4 h
Summary of the method: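 GFP+ T24 cells pulsed 4 h with 10 pM compound, washed, and held 18 h at 37 °C without effector cells (0:1 ratio). Dead targets measured by flow cytometry as eFluor780+ GFP+ fraction of total GFP+ T24 cells; mean ± SE, n = 3.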

[5] = biological target: T1, Butyrophilin subfamily 3 member A1; experiment: Potency index, ratio of HMBPP EC50 to test compound EC50 for activation of BTN3A1 in human PBMC-derived Vgamma9/Vdelta2 T cells; format: tissue-based; conditions: Vgamma9Vdelta2 T cell
Target sequence in this assay (O00481 30-513 limits assumed): as above

[6] = Stability of compound in human serum at 5 mg and measured at 30 mins interval for up to 12 hrs by 31PNMR analysis; format: ADME, cell-free
Summary of the method: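 Compound, 5.0 mg in DMSO/D2O, with control 31P NMR recorded at 37 °C. Freshly thawed human serum then added and 31P NMR spectra recorded at 37 °C every 30 min over 12 h.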

[7] = tested on: CD8-positive T cell; experiment: Activation of human PBMC derived CD-8 positive cells assessed as increase in alphabeta T cells at 0.1 to 10000 nM by Alexa Flour A88a staining based flow cytometry; format: functional; conditions: dose nM 0.1-10000
[8] = biological target: T1, Butyrophilin subfamily 3 member A1; experiment: Binding affinity to BTN3A1 in human PBMC-derived Vgamma9/Vdelta2 T cells; format: tissue-based, Vgamma9Vdelta2 T cell
Target sequence in this assay (O00481 whole entry): as the sequence (O00481 whole entry) above

[9] = Drug metabolism assessed as recombinant carboxypeptidase Y (unknown origin)-mediated hydrolysis of ester motif at 3 mg measured at 1 hr interval […] by 31PNMR analysis; format: ADME, Homo sapiens
Summary of the method: (§3)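 Compound, 3.0 mg in acetone-d6, mixed with TRIZMA buffer pH 7.6. Control 31P NMR taken at 25 °C, then carboxypeptidase Y (0.1 mg in TRIZMA) added. Spectra recorded at 25 °C after 10 min and then every 1 h for 12 h.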

[10] = Drug metabolism assessed as recombinant carboxypeptidase Y (unknown origin)-mediated metabolite C formation and measured up to 15 hrs by HPLC analysis; format: ADME; conditions: human
[11] = Drug metabolism assessed as recombinant carboxypeptidase Y (unknown origin)-mediated metabolite C formation and measured up to 15 hrs by LC-MS analysis; format: ADME; conditions: human
[12] = Drug metabolism assessed as recombinant carboxypeptidase Y (unknown origin)-metabolite C formation at 3 mg measured at 1 hr interval for […] by 31PNMR analysis; format: ADME, Homo sapiens; summary of the method: as §3
[13] = Half life in human serum at 5 mg and measured up to 12 hrs by 31PNMR analysis; format: ADME, cell-free
Summary of the method: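 Prodrug (5.0 mg) dissolved in DMSO/D2O; control 31P NMR spectrum recorded at 37 °C, then freshly thawed human serum added. 31P NMR spectra acquired at 37 °C every 30 min over 12 h to follow the prodrug signals.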

Structure (SMILES): O=P(O)(O)C(O)(Cn1ccnc1)P(=O)(O)O [ZOLEDRONIC ACID]
- EC50 [1]: 3060 nM

Structure (SMILES): C/C(=C\CCP(=O)(N[C@@H](C)C(=O)OCc1ccccc1)Oc1ccccc1)CO (some centres undefined)
- Activity [2]: Active
- Activity [3]: Active
- Activity [4]: Non-Toxic
- Ratio EC50 [5]: 15000
- Stabilty [6]: Stable
- Activity [7]: inactive

- EC50 [8]: 80 nM
Structure (SMILES): O=P(O)(O)C(O)(Cc1cccnc1)P(=O)(O)O [RISEDRONIC ACID]

Structure (SMILES): C/C(=C\CCP(=O)(N[C@@H](C)C(=O)OC(C)(C)C)Oc1ccccc1)CO (some centres undefined)
- Activity [2]: Active
- Activity [3]: Active
- Activity [4]: Non-Toxic
- EC50 [1]: 73.4 nM

Structure (SMILES): COC(=O)[C@H](C)NP(=O)(CC/C=C(\C)CO)Oc1ccccc1 (some centres undefined)
- EC50 [1]: 0.617 nM

Structure (SMILES): COC(=O)[C@H](C)NP(=O)(Oc1ccccc1)C(F)(F)C/C=C(\C)CO (some centres undefined)
- EC50 [1]: 0.728 nM
- Stabilty [6]: Stable

Structure (SMILES): C/C(=C\CC(F)(F)P(=O)(N[C@@H](C)C(=O)OC(C)C)Oc1ccccc1)CO (some centres undefined)
- Drug metabolism [9]: Metabolite_Detected
- EC50 [1]: 0.759 nM
- Drug metabolism [10]: Metabolite_Detected
- Drug metabolism [11]: Metabolite_Detected
- Drug metabolism [12]: Metabolite_Detected

Structure (SMILES): C/C(=C\CC(F)(F)P(=O)(N[C@@H](C)C(=O)OCc1ccccc1)Oc1ccccc1)CO (some centres undefined)
- Activity [2]: Active
- Activity [3]: Active
- Activity [4]: Non-Toxic
- Ratio EC50 [5]: 15000
- Activity [7]: inactive

Structure (SMILES): C/C(=C\COP(=O)(O)OP(=O)(O)O)CO
- Activity [2]: Active
- Activity [3]: Active
- Activity [4]: Non-Toxic
- half-life [13]: > 720 min

Structure (SMILES): C/C(=C\CC(F)(F)P(=O)(N[C@@H](C)C(=O)OC(C)(C)C)Oc1ccccc1)CO (some centres undefined)
- Activity [2]: Active
- Activity [3]: Active
- Activity [4]: Non-Toxic
- EC50 [1]: 25.8 nM

Structure (SMILES): C/C(=C\CCP(=O)(N[C@@H](C)C(=O)OC(C)C)Oc1ccccc1)CO (some centres undefined)
- EC50 [1]: 0.519 nM
